# An excerpt weighted towards active compounds, which were near 1.8% of everything screened.
# CAL PDZ FP-1 – blocks peptide binding to the human CAL PDZ domain. Q9HD26. purified CAL PDZ, TMR-peptide fluorescence polarization, 1 h. inhibition, % at 24.9 µM. 0.92% of 300,000 active. AID 602252;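 active = mean inhibition of at least 30% with at least half of replicates also reaching 30%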;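 also: 0% = DMSO neutral control and 100% = excess unlabeled competitor peptide PRC23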
# Tn6 DDE FP – inhibitors of Tn6 peptide binding to human fibrin DD(E); P02675; inhibition, % at 8.3 µM; 0.21% of 370,000 active; AID 720509; Fibrin DD(E) TRITC-Tn6 fluorescence polarization displacement;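 active = inhibition above a per-campaign cutoff: mean of compounds within control limits plus 3 SD, cut at about 15% in these data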;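 also: 0% = median of all compound wells on the plate and 100% = blocking peptide control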
# GRK2 aptamer HTS – human GRK2 inhibition via aptamer displacement. bead flow cytometry, FAM-aptamer displacement from GRK2. inhibition of aptamer binding, % at 10 µM. 0.59% of 330,000 active;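 active = inhibition of aptamer binding above 40%, roughly 3 SD of noise, on plates passing a quality check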;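 also: median bead fluorescence of bound FAM aptamer so fluorescent compounds give negative values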
# Target sequence (P25098 whole entry, looked up): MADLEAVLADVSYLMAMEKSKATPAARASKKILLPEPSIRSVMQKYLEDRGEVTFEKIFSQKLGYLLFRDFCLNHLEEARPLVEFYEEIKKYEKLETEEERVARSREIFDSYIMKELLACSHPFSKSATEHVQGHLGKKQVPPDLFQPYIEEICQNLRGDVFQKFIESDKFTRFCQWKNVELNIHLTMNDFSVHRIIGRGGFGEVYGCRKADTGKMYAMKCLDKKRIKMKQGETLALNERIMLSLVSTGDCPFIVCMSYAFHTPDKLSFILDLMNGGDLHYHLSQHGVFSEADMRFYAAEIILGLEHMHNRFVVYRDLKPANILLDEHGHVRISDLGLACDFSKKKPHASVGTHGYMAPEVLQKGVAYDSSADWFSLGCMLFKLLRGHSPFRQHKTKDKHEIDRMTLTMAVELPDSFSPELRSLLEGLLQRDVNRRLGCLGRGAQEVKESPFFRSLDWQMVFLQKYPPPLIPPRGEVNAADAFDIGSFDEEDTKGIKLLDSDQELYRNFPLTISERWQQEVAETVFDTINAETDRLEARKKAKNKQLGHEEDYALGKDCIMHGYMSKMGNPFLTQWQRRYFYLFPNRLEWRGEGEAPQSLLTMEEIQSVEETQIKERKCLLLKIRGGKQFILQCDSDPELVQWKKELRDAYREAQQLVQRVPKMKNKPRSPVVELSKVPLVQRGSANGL
# Tn7 DDE FP – disrupts Tn7 cyclic peptide binding to fibrin D-Dimer-E complex. 0.13% of 370,000 active. inhibition, % at 8.3 µM. P02675. FP displacement of FITC-Tn7 peptide from fibrin DD(E); 0% = median of compound wells per plate;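 active = inhibition above the mean of compounds falling within the control limits plus 3 SD of them, cut at about 14% in these data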;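 also: 0% = plate median of compound wells and 100% = 10 µM Aha-Tn7 peptide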
#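 Assay system: Human clot-derived fibrin DD(E) complex | Buffer or medium: Tris/NaCl/CaCl2 buffer, pH 7.8 | Repeats: One replicate per compound | Benchmarks: Aha-Tn7 high control | Measure: % inhibition scaled between sample-field median and high-control FP | Schedule: 10 min plus 3 h, room temperature | Signal: Fluorescence polarization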
# CAL PDZ FP-2 – human CAL PDZ-peptide interaction inhibition. AID 504414. 0.02% of 330,000 active. purified CAL PDZ, TMR-peptide fluorescence polarization, 1 h. inhibition, % at 20 µM;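 active = highest replicate inhibition of at least 40%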;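 also: plate controls were DMSO neutral control wells for no effect and unlabeled competitor peptide control wells for full effect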
#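 Material – purified CerCALP PDZ construct · Detection – FP readout, S and P plane fluorescence · Measure – percent inhibition from loss of millipolarization · Controls – unlabelled peptide for full inhibition, DMSO wells as neutral · Probe or stimulus – TMR-labelled reporter peptide T*-PRC34 bound in PDZ groove · Times – 1 h at RT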
# ARNT-TACC3 inh – disrupts binding between human ARNT and TACC3 | AlphaScreen His-ARNT PAS-B/GST-TACC3 binding, luminescence; TACC3 fragment carries E629A point mutation | Q9Y6A5 | 0.66% of 390,000 active | inhibition, % at 9.99 µM | AID 623870;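 active = mean inhibition of replicates at least 50% and at least half of replicates each reaching 50%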;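 also: 0% = complete ARNT plus TACC3 wells and 100% = ARNT alone without TACC3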
# An asterisk follows results filed as active; / = not tested or not shown; + = active, no number.
SMILES,CAL PDZ FP-1,Tn6 DDE FP,GRK2 aptamer HTS,Tn7 DDE FP,CAL PDZ FP-2,ARNT-TACC3 inh
COc1cccc(OC)c1C(=O)OCC(=O)NC(=O)NCc1ccccc1,1,-1,2,2,-3,3
C=CCN1C(=O)[C@@H](CC(=O)NCCC(C)C)[C@]2(C(=O)OC)CCCCC=C12,/,5,/,-3,/,/
O=C(Cn1cnc([N+](=O)[O-])n1)N/N=C/c1ccccc1O,0,1,0,-4,0,75*
COc1ccc2c(C)cc(SCC(=O)Nc3nsc(-c4ccc(C)cc4)n3)nc2c1,2,7,45*,1,-4,24
Cc1nc(/C=[N+](\[O-])C(C)(C)/C=N/O)n(O)c1C,59*,3,1,2,0,2
Brc1cccc(CNCC2CCCO2)c1 (stereo not given),5,1,0,1,54*,2
COc1cccc(CNC(=O)c2ccc(S(=O)(=O)N3CCOCC3)cc2)c1,-2,-6,/,3,0,-1
CNC(=O)C[C@H]1CC[C@H]2[C@@H](COC[C@@H](O)CN2C(=O)c2ccccn2)O1,/,/,/,/,/,-41
Cc1noc(C)c1NC(=O)Nc1cccc2c1O[C@H](CN(C)S(=O)(=O)c1cn(C)cn1)[C@H](C)CN([C@H](C)CO)C2=O,/,/,/,/,/,10
CCOC(=O)c1sc(NC(=O)Nc2ccc(Cl)cc2)nc1C,52*,0,0,-4,0,-3
C[C@@H]1CN([C@@H](C)CO)C(=O)c2cc(NC(=O)NC3CCCCC3)ccc2O[C@@H](C)CCCCO[C@H]1CN(C)S(=O)(=O)c1ccc(F)cc1,/,/,/,/,/,2
CO[C@@H]1CN(C)C(=O)c2cc(NC(=O)C3CC3)ccc2OC[C@H](C)N(C(=O)c2ccccc2)C[C@@H]1C,/,/,/,/,/,-8
CC(C)NC(=O)N[C@@H]1CC[C@@H](CC(=O)NC2Cc3ccccc3C2)O[C@@H]1CO,/,/,/,/,/,-1
O=C(NCc1ccccn1)c1ccc(Cl)c(S(=O)(=O)N2CCCCCC2)c1,-4,-6,3,5,-1,46*
N#CC(CCc1ccccc1[N+](=O)[O-])(CCc1ccccc1[N+](=O)[O-])C(N)=O,53*,4,/,-2,0,-1
CCOc1cccc(/C=N/NC(=O)c2cc(C3CC3)[nH]n2)c1O,-3,3,1,2,-4,71*
O=C(CSc1ccc2nnc(-c3ccccn3)n2n1)NCc1ccco1,/,-3,12,11,0,61*
O=C(COC(=O)CNC(=O)C1CCCCC1)Nc1ccccc1,/,8,0,-2,/,/
CCc1ccc(/C=C2/Sc3ccccc3N(CC(=O)NCC3CCCO3)C2=O)cc1 (stereo not given),-3,-8,1,4,-3,/
O=C(Cc1cccs1)N1CCN(S(=O)(=O)c2cc(Cl)ccc2Cl)CC1,1,2,0,1,-4,17
O=S(=O)(CC1NCc2cc(F)ccc21)NCCc1ccccc1 (stereo not given),/,-7,/,-3,/,/
C/C(=N\Nc1ncc(Cl)cc1Cl)c1ccccn1,-6,/,/,/,-2,73*
COc1cccc(-c2ccc3c(c2)[C@@H]2[C@@H](CCN2C(=O)c2ccccc2F)[C@H](CO)N3C)c1,/,/,/,/,/,9
CCn1cc(C(=O)N[C@H](C(=O)O)C(C)C)c(=O)c2cc3c(cc21)OCO3,46*,-3,0,9,/,-31
C=CC[C@]12C[C@@]3(O[C@H](c4ccccn4)N=C3C[C@H](c3ccc(OC)cc3)[C@H]1C)N(C1CCN(Cc3ccccc3)CC1)C2=O,/,8,/,1,/,/
SMILES,CAL PDZ FP-1,Tn6 DDE FP,GRK2 aptamer HTS,Tn7 DDE FP,CAL PDZ FP-2,ARNT-TACC3 inh
C[C@H](CO)N1C[C@H](C)[C@@H](CN(C)S(=O)(=O)c2cccs2)OCCCC[C@H](C)Oc2ccc(NC(=O)Nc3ccc(F)cc3)cc2C1=O,/,/,/,/,/,11
CCOC(=O)N1CCC(=C(C#N)C(=O)Nc2cc(OC)ccc2OC)CC1,31*,7,0,7,0,8
COc1ccccc1C(=O)COC(=O)Cc1n[nH]c(=O)c2ccccc12,31*,-2,1,-7,-3,1
C[C@@H]1CCCCO[C@H](CN(C)C(=O)c2ccncc2)[C@H](C)CN([C@@H](C)CO)C(=O)c2cc(NC(=O)Cc3ccccc3)ccc2O1,/,/,/,/,/,-12
COC(=O)C[C@@H]1CC[C@H](NC(=O)c2ccccc2)[C@H](CO)O1,/,/,/,/,/,-9
COc1cc(N(C)C)ccc1C=c1c2ccccc2n2c1cc(-c1ccccc1)[n+]2C,-15,-9,/,-1,38,41*
COc1ccc(OC)c(-c2csc(NC(=O)c3ccc4c(c3)OCO4)n2)c1,80*,0,0,-2,1,-3
Cc1cc(NC(=O)CC(C)C)c(=O)n(Cc2ccccc2F)c1,-2,-1,0,-1,-1,+
COc1ccc(-c2csc(/C(C#N)=C\c3ccc(OC)c([N+](=O)[O-])c3)n2)cc1,0,2,90*,-6,-2,-3
C[C@@H]1CN([C@H](C)CO)S(=O)(=O)c2ccc(C#CCC3CCCC3)cc2O[C@@H]1CN(C)C(=O)c1ccccn1,/,/,/,/,/,-2
CC(=O)N1[C@H](CO)[C@@H](c2ccc(C3=CCCC3)cc2)[C@H]1CNC(=O)CN(C)C,/,/,/,/,/,3
CCNc1nc(NC(C)C)nc(N(C#N)C(C)C(=O)N(CC)CC)n1 (stereo not given),/,8,0,8,/,/
COc1ccc(C(=O)N2CCN(Cc3nc(CC4CC4)no3)CC2)cc1,-5,-3,4,-4,-1,2
Cc1ccc(NC(=O)c2cc(NC(=O)c3ccccc3C(=O)O)ccc2N2CCCCC2)cc1,51*,-5,1,-2,-3,2
CC1(C)CC(=O)C(CC(=O)NC2CCCc3ccccc32)C(=O)C1 (stereo not given),106*,1,7,-5,1,-6
O=C(CSc1nc2ccccc2[nH]1)NCC1CCCO1 (stereo not given),40*,5,0,-1,-2,-5
COC(=O)CCc1c(C)nc(N)[nH]c1=O,-1,-2,0,3,1,-6
